Measured values from ChEMBL document CHEMBL1145575, “Design and synthesis of novel furoquinoline based inhibitors of multiple targets in the PI3K/Akt-mTOR pathway” (Bioorg Med Chem Lett, 2008).
The source made the active and inactive calls. The rule behind the calls is not given here.

What was measured:
[1] = biological target: Phosphatidylinositol 4,5-bisphosphate 3-kinase catalytic subunit alpha isoform (Homo sapiens, UniProt P42336); assay: Inhibition of human recombinant PI3K-alpha assessed as formation of PI3P from PI by cell free kinase assay
Method in brief: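 Cell-free kinase assay with recombinant PI3Kα (p110α). The read-out was PI3P formed from the substrate phosphatidylinositol. An IC50 was derived.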

[2] = biological target: Serine/threonine-protein kinase mTOR (Homo sapiens) (UniProt P42345); assay: Inhibition of mTOR in human H460 cells assessed as p70S6 phosphorylation at Thr 389 at 10 uM; type: cell-based
Method in brief: (§1)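 Human NSCLC H-460 cells; PI3K activity read as Akt phosphorylation at Ser 473 and mTOR activity as p70S6 kinase phosphorylation at Thr 389. Compounds were screened at 10 µM, and some up to 30 µM. Activity was reported as % inhibition. LY-294002 served as the reference inhibitor at 30 µM.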

[3] = biological target: T1, Hypoxia inducible factors; HIF-1-alpha, HIF-2-alpha (Homo sapiens, UniProt Q16665+Q99814); assay: Inhibition of hypoxia-induced HIF1 activation in human U251HRE cells by cell based reporter gene assay
H460 [4] = assay: Inhibition of PI3K in human H460 cells assessed as Akt phosphorylation at Ser 473 upto 30 uM; type: cell-based; method in brief: as §1
H460 [5] = assay: Inhibition of PI3K in human H460 cells assessed as Akt phosphorylation at Ser 473 at 10 uM; type: cell-based; method in brief: as §1
[6] = biological target: Serine/threonine-protein kinase mTOR (Homo sapiens) (UniProt P42345); assay: Inhibition of mTOR in human H460 cells assessed as p70S6 phosphorylation at Thr 389 upto 30 uM; type: cell-based; method in brief: as §1
[7] = biological target: Hypoxia-inducible factor 1-alpha (Homo sapiens) (UniProt Q16665); assay: Inhibition of HIF1alpha
Method in brief: (§2)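 HRE-driven cell-based reporter gene assay of HIF-1 activation. Activation was induced by hypoxia (1% O2, 94% N2, 5% CO2) or by DFX. Compounds were tested up to 30 µM and an IC50 was derived. YC-1 served as the reference inhibitor.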

[8] = biological target: Hypoxia-inducible factor 1-alpha (Homo sapiens) (UniProt Q16665); assay: Inhibition of HIF1-alpha at 30 uM; method in brief: as §2
H460 [9] = assay: Inhibition of PI3K in human H460 cells assessed as Akt phosphorylation at 3 uM by Western blot
[10] = biological target: Serine/threonine-protein kinase mTOR (Homo sapiens) (UniProt P42345); assay: Inhibition of mTOR in human H460 cells assessed as 4E-BP1 phosphorylation at 10 uM by Western blot; type: cell-based
Method in brief: (§3)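 H460 cells were stimulated with 20% FCS in the presence of test compound at 3 or 10 µM, alongside untreated and FCS-only controls. Phosphorylation was assessed by Western blot.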

[11] = biological target: Serine/threonine-protein kinase mTOR (Homo sapiens) (UniProt P42345); assay: Inhibition of mTOR in human H460 cells assessed as 4E-BP1 phosphorylation at 3 uM by Western blot; type: cell-based; method in brief: as §3
[12] = biological target: T1, Hypoxia inducible factors; HIF-1-alpha, HIF-2-alpha; assay: Inhibition of HIF1 in human U251HRE cells at 10 uM by Western blot; type: cell-based
Method in brief: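 U251-HRE-Luc cells were induced with DFX for 6 h in the presence of test compound at 10 µM, alongside untreated and DFX-only controls. HIF-1 was assessed by Western blot.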

H460 [13] = assay: Inhibition of PI3K in human H460 cells assessed as Akt phosphorylation at 10 uM by Western blot

Sequence of Hypoxia-inducible factor 1-alpha (Homo sapiens) (Q16665 whole entry, looked up): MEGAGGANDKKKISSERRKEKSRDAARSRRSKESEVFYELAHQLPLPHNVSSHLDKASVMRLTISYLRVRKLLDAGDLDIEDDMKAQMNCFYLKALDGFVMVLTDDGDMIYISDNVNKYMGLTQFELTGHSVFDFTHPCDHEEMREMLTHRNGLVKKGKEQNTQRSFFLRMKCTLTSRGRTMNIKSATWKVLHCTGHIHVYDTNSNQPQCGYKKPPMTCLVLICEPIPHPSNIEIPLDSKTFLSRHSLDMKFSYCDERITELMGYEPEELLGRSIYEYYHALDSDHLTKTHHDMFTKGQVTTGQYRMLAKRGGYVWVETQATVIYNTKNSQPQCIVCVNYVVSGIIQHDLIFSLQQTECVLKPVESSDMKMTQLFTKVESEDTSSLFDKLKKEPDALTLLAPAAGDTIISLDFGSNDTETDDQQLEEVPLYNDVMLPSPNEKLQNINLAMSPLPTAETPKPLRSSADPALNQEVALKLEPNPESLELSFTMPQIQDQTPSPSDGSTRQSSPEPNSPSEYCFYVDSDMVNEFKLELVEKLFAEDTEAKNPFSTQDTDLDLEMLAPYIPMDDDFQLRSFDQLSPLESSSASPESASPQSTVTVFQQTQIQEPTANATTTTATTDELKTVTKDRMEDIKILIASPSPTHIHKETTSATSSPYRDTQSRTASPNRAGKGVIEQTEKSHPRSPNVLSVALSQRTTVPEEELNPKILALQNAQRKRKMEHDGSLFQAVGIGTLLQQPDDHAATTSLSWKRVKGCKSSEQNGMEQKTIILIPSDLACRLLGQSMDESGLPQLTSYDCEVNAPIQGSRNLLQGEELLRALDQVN
Sequence of Phosphatidylinositol 4,5-bisphosphate 3-kinase catalytic subunit alpha isoform (P42336 whole entry, canonical isoform): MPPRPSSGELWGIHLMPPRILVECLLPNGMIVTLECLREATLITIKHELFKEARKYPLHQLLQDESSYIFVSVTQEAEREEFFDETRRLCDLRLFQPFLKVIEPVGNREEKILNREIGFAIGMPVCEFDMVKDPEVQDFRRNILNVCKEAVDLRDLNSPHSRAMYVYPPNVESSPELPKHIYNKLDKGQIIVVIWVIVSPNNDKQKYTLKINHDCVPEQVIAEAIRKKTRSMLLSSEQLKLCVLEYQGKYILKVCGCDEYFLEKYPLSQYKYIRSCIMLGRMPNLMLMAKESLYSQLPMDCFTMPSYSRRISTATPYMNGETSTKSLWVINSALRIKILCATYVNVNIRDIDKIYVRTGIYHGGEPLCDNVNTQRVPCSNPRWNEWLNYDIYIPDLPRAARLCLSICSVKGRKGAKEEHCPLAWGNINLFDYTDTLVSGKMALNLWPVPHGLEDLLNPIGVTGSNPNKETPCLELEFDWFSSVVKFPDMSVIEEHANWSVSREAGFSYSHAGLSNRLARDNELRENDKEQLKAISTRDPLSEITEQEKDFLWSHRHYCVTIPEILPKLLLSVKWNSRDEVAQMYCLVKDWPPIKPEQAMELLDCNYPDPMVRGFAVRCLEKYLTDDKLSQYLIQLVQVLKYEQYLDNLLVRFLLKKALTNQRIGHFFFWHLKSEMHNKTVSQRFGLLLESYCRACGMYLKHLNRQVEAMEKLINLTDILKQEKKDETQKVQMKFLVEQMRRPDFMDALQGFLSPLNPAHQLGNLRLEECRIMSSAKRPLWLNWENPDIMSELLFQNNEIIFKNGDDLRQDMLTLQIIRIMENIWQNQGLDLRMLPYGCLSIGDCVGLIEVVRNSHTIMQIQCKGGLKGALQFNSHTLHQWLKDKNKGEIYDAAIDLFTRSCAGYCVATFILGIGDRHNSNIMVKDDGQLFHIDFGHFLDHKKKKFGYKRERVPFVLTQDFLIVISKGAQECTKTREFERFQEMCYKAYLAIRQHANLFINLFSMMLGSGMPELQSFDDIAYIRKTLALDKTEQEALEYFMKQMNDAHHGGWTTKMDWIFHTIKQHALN

| SMILES | Activity [1] | Activity [3] | Activity [6] | Activity (H460 [4]) | inhibition (H460 [5]) [%] | further results |
| --- | --- | --- | --- | --- | --- | --- |
| c1cncc(Oc2c3cc4c(cc3nc3occc23)OCO4)c1 | inactive | inactive |  | inactive |  | inhibition [2]: 51% |
| COc1ccc2c(Nc3ccc(C(C)=O)cc3)c3ccoc3nc2c1 | inactive | inactive |  | inactive |  | inhibition [2]: 53% |
| O=[N+]([O-])c1cn(-c2c3cc4c(cc3nc3occc23)OCO4)cn1 | inactive | inactive | inactive |  | 57 |  |
| COc1ccc2c(Sc3ccc(Br)cc3)c3ccoc3nc2c1 | inactive | inactive | inactive | inactive |  | Activity [7]: inactive |
| COc1ccc2c(Oc3cccc([N+](=O)[O-])c3)c3ccoc3nc2c1 | inactive | inactive | inactive |  | 43 |  |
| COc1ccc2c([S+]([O-])c3ccc([N+](=O)[O-])cc3)c3ccoc3nc2c1 (centres undefined) | inactive | inactive | inactive | inactive |  | Activity [7]: inactive |
| O=[N+]([O-])c1ccc(Oc2c3cc4c(cc3nc3occc23)OCO4)cc1 | inactive | inactive |  | inactive |  | inhibition [2]: 47% |
| COc1ccc2c(Sc3ccc(C#N)cc3)c3ccoc3nc2c1 | inactive | inactive | inactive | inactive |  | Activity [7]: inactive |
| COc1ccc2c(N3CCN(C(C)=O)CC3)c3ccoc3nc2c1 | inactive | inactive | inactive |  | 58 |  |
| COc1ccc2c(Sc3ccc(C(=O)O)cc3)c3ccoc3nc2c1 | inactive | inactive | inactive | inactive |  | Activity [7]: inactive |
| N#Cc1ccc(Oc2c3cc4c(cc3nc3occc23)OCO4)cc1 | inactive | inactive | inactive |  | 58 |  |
| Fc1ccc(Oc2c3cc4c(cc3nc3occc23)OCO4)cc1 | inactive | inactive | inactive |  | 45 |  |
| O=c1cc(N2CCOCC2)oc2c(-c3ccccc3)cccc12 |  |  |  |  |  | inhibition [6]: 45%; inhibition (H460 [4]): 40% |
| O=[N+]([O-])c1ccc(Sc2c3cc4c(cc3nc3occc23)OCO4)cc1 | inactive | inactive |  | inactive |  | inhibition [2]: 44% |
| COc1ccc2c(Sc3ccc([N+](=O)[O-])cc3)c3ccoc3nc2c1 |  |  |  |  | 48 | Activity (H460 [9]): Active; IC50 [1]: 4 µM; inhibition [2]: 49%; Activity [10]: Active; Activity [11]: Active; Activity [12]: Active; IC50 [3]: 3 µM; Activity (H460 [13]): Active; Activity [7]: Active |

Further lines, with some results ahead:

| Activity [1] | Activity [3] | Activity [6] | SMILES | Activity (H460 [4]) | inhibition (H460 [5]) [%] | further results |
| --- | --- | --- | --- | --- | --- | --- |
| inactive | inactive | inactive | COc1ccc2c(Oc3cccnc3)c3ccoc3nc2c1 |  | 67 |  |
| inactive | inactive | inactive | COc1cc2nc3occc3c(-n3ccnc3)c2cc1OC |  | 64 |  |
| inactive | inactive | inactive | COc1cc2nc3occc3c(-n3cnc([N+](=O)[O-])c3)c2cc1OC |  | 58 |  |
| inactive | inactive | inactive | COc1cc2nc3occc3c(Oc3cccnc3)c2cc1OC |  | 43 |  |
| inactive | inactive | inactive | COc1ccc2c(-n3ccnc3)c3ccoc3nc2c1 |  | 64 |  |
|  |  | inactive | COc1ccc2c(OC)c3ccoc3nc2c1 | inactive |  | Activity [8]: inactive |
| inactive | inactive |  | c1cn(-c2c3cc4c(cc3nc3occc23)OCO4)cn1 |  | 40 | inhibition [2]: 45% |
| inactive | inactive | inactive | COc1cc2nc3occc3c(Sc3ccc([N+](=O)[O-])cc3)c2cc1OC | inactive |  |  |
